From ChEMBL document CHEMBL4196041 (Eur J Med Chem, 2018)
Each block holds one compound with its values, some of them ahead of it.

Legend:
[1] = molecular target: T1, 3',5'-cyclic-AMP phosphodiesterase 4B (Homo sapiens, UniProt Q07343); assay: Inhibition of PDE4B (unknown origin) assessed as increase in cAMP level by measuring cAMP level after 3 hrs by cell based ELISA
[2] = molecular target: T1, 3',5'-cyclic-AMP phosphodiesterase 4B; assay: Inhibition of PDE4B (unknown origin) assessed as reduction in TNFalpha level after 1.5 hrs by cell based ELISA; conditions: concentration not given here
[3] = Half life in Wistar rat liver S9 fraction at 20 uM in presence of NADPH by HPLC-UV analysis; type: ADME, subcellular
Procedure, shortened: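 Phase I stability in liver S9 (9,000× g) from male Wistar rats, prepared at 0–4°C. […] Stopped with cold acetonitrile plus chlorzoxazone internal standard. Centrifuged, then intact compound quantified by HPLC-UV; t1/2 and CLint derived from this.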

[4] = Intrinsic clearance in Wistar rat liver S9 fraction at 20 uM in presence of NADPH by UPLC-MS/MS analysis; type: ADME, subcellular
[5] = Protein binding in human plasma after 5 hrs by equilibrium dialysis method; type: ADME, cell-free; conditions: read-out: PPB (converted)
Procedure, shortened: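 Equilibrium dialysis across a cellulose membrane (MWCO 12-14 kDa) against isotonic PBS pH 7.4, with human plasma, 37°C for 5 hr. Compound in the plasma and buffer compartments measured by validated RP-HPLC-UV. %Bound = [1 − (buffer conc/plasma conc)] × 100.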

[6] = Half life in Sprague-Dawley rat at 1 mg/kg, sc administered as single dose by UPLC-MS/MS analysis; type: ADME, organism-based; conditions: in vivo
[7] = Tmax in Sprague-Dawley rat at 1 mg/kg, sc administered as single dose by UPLC-MS/MS analysis; type: ADME, organism-based; conditions: in vivo
[8] = Cmax in Sprague-Dawley rat at 1 mg/kg, sc administered as single dose by UPLC-MS/MS analysis; type: ADME, organism-based; design: dose 1 mg/kg, route subcutaneous; conditions: in vivo
[9] = AUC (0 to t) in Sprague-Dawley rat at 1 mg/kg, sc administered as single dose by UPLC-MS/MS analysis; type: ADME, organism-based; conditions: in vivo
[10] = AUC (0 to infinity) in Sprague-Dawley rat at 1 mg/kg, sc administered as single dose by UPLC-MS/MS analysis; type: ADME, organism-based; design: dose 1 mg/kg, route subcutaneous, time infinity; conditions: in vivo
[11] = molecular target: T1, 3',5'-cyclic-AMP phosphodiesterase 4B; assay: Inhibition of human PDE4B by ELISA
[12] = Drug level in Wistar rat liver S9 fraction treated with N-(benzo[d]thiazol-6-yl)-3-(cyclopropylmethoxy)-4-(difluoromethoxy)benzamide at 20 uM in presence of NADPH by UPLC-MS/MS analysis; type: ADME, subcellular; conditions: s9, 20 µM
[13] = molecular target: 3',5'-cyclic-AMP phosphodiesterase 4D (Homo sapiens, UniProt Q08499); assay: Inhibition of human PDE4D by ELISA
Homo sapiens = species: Homo sapiens; assay: Selectivity ratio of IC50 for human PDE4D to IC50 for human PDE4B
[14] = Drug metabolism in Wistar rat liver S9 fraction assessed as aromatic hydroxylation of benzathiazole moiety at 20 uM in presence of NADPH by UPLC-MS/MS analysis; type: ADME, subcellular; conditions: s9, 20 µM
[15] = Metabolic stability in Wistar rat liver S9 fraction assessed as parent compound remaining at 20 uM in presence of NADPH by UPLC-MS/MS analysis; type: ADME, subcellular; conditions: read-out: Stability
[16] = Drug metabolism in Wistar rat liver S9 fraction assessed as 3-(cyclopropylmethoxy)-4-(difluoromethoxy)-N-(2-hydroxybenzo[d]thiazol-6-yl)benzamide formation at 20 uM in presence of NADPH by UPLC-MS/MS analysis; type: ADME, subcellular; conditions: s9, 20 µM
[17] = Drug metabolism in Wistar rat liver S9 fraction assessed as N-(4-amino-3-mercaptophenyl)-3-(cyclopropylmethoxy)-4-(difluoromethoxy)benzamide formation at 20 uM in presence of NADPH by UPLC-MS/MS analysis; type: ADME, subcellular; conditions: s9, 20 µM
[18] = molecular target: T1, 3',5'-cyclic-AMP phosphodiesterase 4B; assay: Inhibition of PDE4B (unknown origin) assessed as increase in cAMP level after 3 hrs by cell based ELISA relative to roflumilast

T1 sequence (Q07343 whole entry): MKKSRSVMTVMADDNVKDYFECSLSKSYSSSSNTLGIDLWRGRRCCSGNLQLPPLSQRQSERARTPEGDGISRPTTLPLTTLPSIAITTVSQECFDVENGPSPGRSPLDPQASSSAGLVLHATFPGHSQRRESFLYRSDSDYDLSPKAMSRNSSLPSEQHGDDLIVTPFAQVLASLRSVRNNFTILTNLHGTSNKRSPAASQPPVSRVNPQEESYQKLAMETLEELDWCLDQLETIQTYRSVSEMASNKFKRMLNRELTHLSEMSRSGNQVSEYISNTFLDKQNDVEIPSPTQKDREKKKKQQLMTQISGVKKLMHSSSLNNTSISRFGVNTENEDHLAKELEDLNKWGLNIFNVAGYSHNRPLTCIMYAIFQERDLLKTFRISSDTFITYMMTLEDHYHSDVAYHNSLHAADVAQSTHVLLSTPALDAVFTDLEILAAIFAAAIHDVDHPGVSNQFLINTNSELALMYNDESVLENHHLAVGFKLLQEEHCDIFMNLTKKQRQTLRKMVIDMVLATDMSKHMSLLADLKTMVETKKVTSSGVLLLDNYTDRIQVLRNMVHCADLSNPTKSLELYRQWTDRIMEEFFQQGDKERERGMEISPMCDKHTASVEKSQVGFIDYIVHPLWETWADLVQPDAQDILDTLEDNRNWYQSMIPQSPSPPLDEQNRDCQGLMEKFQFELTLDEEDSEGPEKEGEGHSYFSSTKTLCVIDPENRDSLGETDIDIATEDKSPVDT
3',5'-cyclic-AMP phosphodiesterase 4D, sequence (Q08499 whole entry): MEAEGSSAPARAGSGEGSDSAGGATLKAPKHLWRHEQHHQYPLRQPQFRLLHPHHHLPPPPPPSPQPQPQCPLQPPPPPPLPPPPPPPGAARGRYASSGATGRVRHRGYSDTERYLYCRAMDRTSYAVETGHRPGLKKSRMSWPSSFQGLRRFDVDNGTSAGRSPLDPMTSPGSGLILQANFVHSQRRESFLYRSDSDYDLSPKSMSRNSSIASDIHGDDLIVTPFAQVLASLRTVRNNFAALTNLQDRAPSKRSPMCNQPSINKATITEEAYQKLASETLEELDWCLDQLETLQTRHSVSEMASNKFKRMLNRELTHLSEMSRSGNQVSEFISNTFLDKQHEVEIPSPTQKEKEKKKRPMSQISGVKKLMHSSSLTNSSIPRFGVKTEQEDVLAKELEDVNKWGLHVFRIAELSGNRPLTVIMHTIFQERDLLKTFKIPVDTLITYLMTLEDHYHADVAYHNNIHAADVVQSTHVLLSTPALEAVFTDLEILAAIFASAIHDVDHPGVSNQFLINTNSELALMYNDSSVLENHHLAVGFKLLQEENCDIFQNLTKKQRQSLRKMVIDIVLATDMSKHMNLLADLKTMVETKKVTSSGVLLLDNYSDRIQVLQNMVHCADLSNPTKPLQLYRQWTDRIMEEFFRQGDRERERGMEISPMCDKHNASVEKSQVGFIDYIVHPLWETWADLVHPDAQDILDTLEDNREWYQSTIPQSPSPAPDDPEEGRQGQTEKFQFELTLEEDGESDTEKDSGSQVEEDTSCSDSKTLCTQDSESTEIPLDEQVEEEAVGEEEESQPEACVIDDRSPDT

Activity [1]: 1.9 pmol/mL | inhibition [2]: 70.3% | half-life at 20 µM [3]: 0.205 h | CLint at 20 µM [4]: 114 mL/min/kg | fraction unbound at 5 h [5]: 0.0151 | half-life [6]: 6.94 h | Tmax [7]: 1 h | Cmax [8]: 109 µg/mL | AUC(0-t) [9]: 449 µg·h/mL | AUC(0-inf) [10]: 500 µg·h/mL
Structure (SMILES): O=C(Nc1c(Cl)cncc1Cl)c1ccc(OC(F)F)c(OCC2CC2)c1 [ROFLUMILAST]

IC50 [11]: 1.28 nM
Structure (SMILES): N#Cc1ccc2nc(NC(=O)c3ccc(OC(F)F)c(OCC4CC4)c3)sc2c1

Drug metabolism [12]: Metabolite_Detected
Structure (SMILES): O=C(Nc1ccc2nc(O)sc2c1)c1ccc(OC(F)F)c(OCC2CC2)c1

IC50 [11]: 1.87 nM
Structure (SMILES): O=C(Nc1nc2ccc(F)cc2s1)c1ccc(OC(F)F)c(OCC2CC2)c1

IC50 [11]: 0.57 nM | IC50 [13]: 5.07 nM | Ratio IC50 (Homo sapiens): 8.89 | Activity [1]: 2.68 pmol/mL | inhibition [2]: 58.6% | half-life at 20 µM [3]: 0.705 h | CLint at 20 µM [4]: 33.2 mL/min/kg | half-life [6]: 9.82 h | Tmax [7]: 1 h | Cmax [8]: 95.5 µg/mL | AUC(0-t) [9]: 594 µg·h/mL | AUC(0-inf) [10]: 800 µg·h/mL | Drug metabolism [14]: Metabolite_Detected | remaining at 20 µM [15]: 36.4%
Structure (SMILES): O=C(Nc1nc2ccccc2s1)c1ccc(OC(F)F)c(OCC2CC2)c1

IC50 [11]: 0.68 nM | IC50 [13]: 2.73 nM | Ratio IC50 (Homo sapiens): 4.01 | half-life at 20 µM [3]: 1.05 h | CLint at 20 µM [4]: 22.3 mL/min/kg | fraction unbound at 5 h [5]: 0.0361 | half-life [6]: 22 h | Tmax [7]: 2 h | Cmax [8]: 86.2 µg/mL | AUC(0-t) [9]: 892 µg·h/mL | AUC(0-inf) [10]: 1620 µg·h/mL | Drug metabolism [16]: Metabolite_Detected | Drug metabolism [17]: Metabolite_Detected | remaining at 20 µM [15]: 36.8%
Structure (SMILES): O=C(Nc1ccc2ncsc2c1)c1ccc(OC(F)F)c(OCC2CC2)c1

Drug metabolism [12]: Metabolite_Detected
Structure (SMILES): Nc1ccc(NC(=O)c2ccc(OC(F)F)c(OCC3CC3)c2)cc1S

Structure (SMILES): COc1ccc2nc(NC(=O)c3ccc(OC(F)F)c(OCC4CC4)c3)sc2c1
IC50 [11]: 2.28 to 2.29 nM

IC50 [11]: 1.26 nM
Structure (SMILES): Cc1nc2ccc(NC(=O)c3ccc(OC(F)F)c(OCC4CC4)c3)cc2s1

IC50 [11]: 1.6 nM
Structure (SMILES): O=C(Nc1nccs1)c1ccc(OC(F)F)c(OCC2CC2)c1

IC50 [11]: 2.92 nM
Structure (SMILES): CCOc1ccc2nc(NC(=O)c3ccc(OC(F)F)c(OCC4CC4)c3)sc2c1

IC50 [11]: 1.17 nM
Structure (SMILES): COc1cc2nc(NC(=O)c3ccc(OC(F)F)c(OCC4CC4)c3)sc2cc1OC

IC50 [11]: 0.75 nM | IC50 [13]: 4.54 nM | Ratio IC50 (Homo sapiens): 6.05 | Activity [1]: 4.45 pmol/mL | inhibition [2]: 67.8% | fold change (FC) [18]: > 2 | half-life at 20 µM [3]: 4.13 h | CLint at 20 µM [4]: 5.67 mL/min/kg | fraction unbound at 5 h [5]: 0.463 | half-life [6]: 22 h | Tmax [7]: 2 h | Cmax [8]: 114 µg/mL | AUC(0-t) [9]: 622 µg·h/mL | AUC(0-inf) [10]: 1040 µg·h/mL | remaining at 20 µM [15]: 84.2%
Structure (SMILES): O=C(Nc1ccc2nc(S)sc2c1)c1ccc(OC(F)F)c(OCC2CC2)c1

IC50 [11]: 1.06 nM
Structure (SMILES): COc1cccc2sc(NC(=O)c3ccc(OC(F)F)c(OCC4CC4)c3)nc12

IC50 [11]: 5.23 nM
Structure (SMILES): O=C(Nc1nc2ccc(C(F)(F)F)cc2s1)c1ccc(OC(F)F)c(OCC2CC2)c1

IC50 [11]: 8.67 nM
Structure (SMILES): O=C(Nc1nc2ccc([N+](=O)[O-])cc2s1)c1ccc(OC(F)F)c(OCC2CC2)c1

IC50 [11]: 1.22 nM
Structure (SMILES): O=C(Nc1nc2ccc(Cl)cc2s1)c1ccc(OC(F)F)c(OCC2CC2)c1
